The series can be described thus: Permeation study in Kerski diffusion cells with PermeaPad biomimetic barrier. It counts as in vitro ADME. Particulars: in the investigated time interval (up to 60 min), pH 7.4, 37 °C. A digest of the protocol: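 Drug-loaded minitablets, composite films or solutions (0.2 mg per 0.64 cm2) placed in donor; composites applied to buffer-moistened membrane. Acceptor: 10 mM dipotassium hydrogen phosphate, pH 7.4, stirred 350 rpm, 37 °C. Samples at 5, 10, 15, 20, 25, 30, 40, 50, 60 min with medium replacement. Quantified by HPLC with fluorescence detection (excitation 278 nm); mean ± SD, n = 3.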

This note sets out measurements from article PMC8220551 (International Journal of Pharmaceutics: X, 2021).

Regarding `NC(=O)CC[C@@H]1NC(=O)[C@H](Cc2ccccc2)NC(=O)[C@H](Cc2ccc(O)cc2)NC(=O)CCSSC[C@@H](C(=O)N2CCC[C@H]2C(=O)N[C@H](CCCN=C(N)N)C(=O)NCC(N)=O)NC(=O)[C@H](CC(N)=O)NC1=O` [DDAVP, 1-desamino-8-D-arginin-vasopressin], the “cumulative drug concentration permeated” value is around 2.6 μg/cm^2.
